Experimental data from ChEMBL document CHEMBL1145002, “Isoform-selective substrates of nitric oxide synthase” (J Med Chem, 2003).

Tests used:
[1] = target: T1, Nitric oxide synthase 3 (Homo sapiens) (UniProt P29474); assay: Evaluation as substrate of endothelial nitric oxide synthase by hemoglobin assay using NOHA as control
T1 sequence (whole entry): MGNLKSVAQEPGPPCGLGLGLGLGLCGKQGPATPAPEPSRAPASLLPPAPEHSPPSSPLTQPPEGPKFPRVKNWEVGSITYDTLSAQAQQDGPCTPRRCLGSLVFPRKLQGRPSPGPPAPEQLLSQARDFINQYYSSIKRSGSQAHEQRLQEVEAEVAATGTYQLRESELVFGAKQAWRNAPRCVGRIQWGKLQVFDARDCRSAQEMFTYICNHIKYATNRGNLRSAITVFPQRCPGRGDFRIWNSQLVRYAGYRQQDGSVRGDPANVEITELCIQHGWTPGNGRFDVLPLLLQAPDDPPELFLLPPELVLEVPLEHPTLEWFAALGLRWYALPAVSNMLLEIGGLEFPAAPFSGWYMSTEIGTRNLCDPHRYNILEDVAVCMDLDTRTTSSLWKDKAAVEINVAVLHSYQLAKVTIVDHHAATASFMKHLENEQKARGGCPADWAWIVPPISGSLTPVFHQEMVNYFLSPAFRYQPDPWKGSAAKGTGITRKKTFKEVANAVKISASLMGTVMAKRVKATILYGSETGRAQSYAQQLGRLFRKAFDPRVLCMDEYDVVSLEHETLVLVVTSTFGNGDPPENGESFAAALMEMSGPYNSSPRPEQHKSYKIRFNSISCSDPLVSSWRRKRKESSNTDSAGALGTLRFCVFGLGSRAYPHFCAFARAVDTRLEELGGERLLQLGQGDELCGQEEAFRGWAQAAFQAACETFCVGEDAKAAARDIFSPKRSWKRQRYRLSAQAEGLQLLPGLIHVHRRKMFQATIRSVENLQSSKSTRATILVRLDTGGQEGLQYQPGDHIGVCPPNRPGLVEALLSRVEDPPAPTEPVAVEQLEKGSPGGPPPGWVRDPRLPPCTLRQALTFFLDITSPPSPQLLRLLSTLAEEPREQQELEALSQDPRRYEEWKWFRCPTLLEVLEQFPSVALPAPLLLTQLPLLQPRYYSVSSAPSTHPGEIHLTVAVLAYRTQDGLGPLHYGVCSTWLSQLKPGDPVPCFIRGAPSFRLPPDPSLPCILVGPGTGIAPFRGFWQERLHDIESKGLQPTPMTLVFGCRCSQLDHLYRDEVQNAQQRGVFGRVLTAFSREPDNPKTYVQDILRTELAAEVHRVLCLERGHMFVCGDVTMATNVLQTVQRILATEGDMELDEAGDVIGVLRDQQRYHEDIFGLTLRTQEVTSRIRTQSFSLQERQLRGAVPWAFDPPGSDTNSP
In short: (§1)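 Oxyhemoglobin-to-methemoglobin conversion was read at 401 nm (ε 38 mM⁻¹ cm⁻¹) at 37 °C to give initial NO rates. Conditions were 0.5–1 unit enzyme in 50 mM HEPES pH 7.4 with 15 μM oxyhemoglobin, SOD, catalase, 200 μM NADPH, 4 μM FAD/FMN, 5 μM BH₄, 2–5 mM DTT and 0.5 mM substrate, plus 1 mM CaCl₂ and 10 μg/mL CaM. Rates are reported relative to NOHA (100%), mean ± SD of ≥3 experiments.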

[2] = target: T2, Nitric oxide synthase, inducible (Mus musculus) (UniProt P29477); assay: Evaluation as substrate of Inducible nitric oxide synthase by hemoglobin assay using NOHA as control; assay type: functional
T2 sequence (whole entry): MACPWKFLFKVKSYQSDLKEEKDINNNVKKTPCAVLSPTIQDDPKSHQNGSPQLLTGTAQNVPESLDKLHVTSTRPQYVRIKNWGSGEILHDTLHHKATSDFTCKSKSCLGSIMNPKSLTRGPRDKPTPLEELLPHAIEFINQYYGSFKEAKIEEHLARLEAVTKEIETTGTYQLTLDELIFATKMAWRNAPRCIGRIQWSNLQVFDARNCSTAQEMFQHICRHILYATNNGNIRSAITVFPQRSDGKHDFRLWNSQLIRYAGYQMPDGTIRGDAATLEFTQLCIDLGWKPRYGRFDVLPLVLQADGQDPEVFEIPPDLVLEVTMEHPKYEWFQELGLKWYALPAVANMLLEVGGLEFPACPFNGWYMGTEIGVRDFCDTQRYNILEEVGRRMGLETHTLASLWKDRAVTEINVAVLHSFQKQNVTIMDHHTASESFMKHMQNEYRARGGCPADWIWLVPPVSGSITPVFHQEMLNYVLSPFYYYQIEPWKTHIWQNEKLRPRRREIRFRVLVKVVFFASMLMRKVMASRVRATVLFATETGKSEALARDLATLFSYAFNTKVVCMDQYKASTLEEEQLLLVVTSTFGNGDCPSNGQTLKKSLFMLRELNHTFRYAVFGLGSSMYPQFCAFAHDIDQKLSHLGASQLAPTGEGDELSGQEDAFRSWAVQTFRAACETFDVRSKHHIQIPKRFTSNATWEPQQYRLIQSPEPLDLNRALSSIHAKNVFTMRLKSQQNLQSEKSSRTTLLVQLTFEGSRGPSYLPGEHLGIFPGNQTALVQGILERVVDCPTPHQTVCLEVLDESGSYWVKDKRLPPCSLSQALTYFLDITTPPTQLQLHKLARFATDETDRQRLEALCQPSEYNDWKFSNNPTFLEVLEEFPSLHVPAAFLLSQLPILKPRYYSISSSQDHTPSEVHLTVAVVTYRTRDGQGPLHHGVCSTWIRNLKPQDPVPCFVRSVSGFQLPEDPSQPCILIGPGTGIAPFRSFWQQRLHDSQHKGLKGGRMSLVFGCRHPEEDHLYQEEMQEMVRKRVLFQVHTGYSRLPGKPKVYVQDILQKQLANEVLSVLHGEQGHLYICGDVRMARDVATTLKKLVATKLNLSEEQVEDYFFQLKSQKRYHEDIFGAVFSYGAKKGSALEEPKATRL
In short: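 Initial NO-synthesis rate at 37 °C by spectrophotometric oxyhemoglobin assay. The cuvette held 0.5–1 unit enzyme in 50 mM HEPES pH 7.4 with 15 μM oxyhemoglobin, SOD, catalase, 200 μM NADPH, 4 μM FAD/FMN, 5 μM BH₄, 2–5 mM DTT, 0.5 mM substrate and 1 mM magnesium acetate. Methemoglobin formation was followed at 401 nm (ε 38 mM⁻¹ cm⁻¹). Rates are given as % of NOHA, mean ± SD, n≥3.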

[3] = target: Nitric oxide synthase 1 (Rattus norvegicus) (UniProt P29476); assay: Evaluation as substrate of Neuronal nitric oxide synthase by hemoglobin assay using NOHA as control; in short: as §1
Chain of Nitric oxide synthase 1 (Rattus norvegicus) (P29476 whole entry): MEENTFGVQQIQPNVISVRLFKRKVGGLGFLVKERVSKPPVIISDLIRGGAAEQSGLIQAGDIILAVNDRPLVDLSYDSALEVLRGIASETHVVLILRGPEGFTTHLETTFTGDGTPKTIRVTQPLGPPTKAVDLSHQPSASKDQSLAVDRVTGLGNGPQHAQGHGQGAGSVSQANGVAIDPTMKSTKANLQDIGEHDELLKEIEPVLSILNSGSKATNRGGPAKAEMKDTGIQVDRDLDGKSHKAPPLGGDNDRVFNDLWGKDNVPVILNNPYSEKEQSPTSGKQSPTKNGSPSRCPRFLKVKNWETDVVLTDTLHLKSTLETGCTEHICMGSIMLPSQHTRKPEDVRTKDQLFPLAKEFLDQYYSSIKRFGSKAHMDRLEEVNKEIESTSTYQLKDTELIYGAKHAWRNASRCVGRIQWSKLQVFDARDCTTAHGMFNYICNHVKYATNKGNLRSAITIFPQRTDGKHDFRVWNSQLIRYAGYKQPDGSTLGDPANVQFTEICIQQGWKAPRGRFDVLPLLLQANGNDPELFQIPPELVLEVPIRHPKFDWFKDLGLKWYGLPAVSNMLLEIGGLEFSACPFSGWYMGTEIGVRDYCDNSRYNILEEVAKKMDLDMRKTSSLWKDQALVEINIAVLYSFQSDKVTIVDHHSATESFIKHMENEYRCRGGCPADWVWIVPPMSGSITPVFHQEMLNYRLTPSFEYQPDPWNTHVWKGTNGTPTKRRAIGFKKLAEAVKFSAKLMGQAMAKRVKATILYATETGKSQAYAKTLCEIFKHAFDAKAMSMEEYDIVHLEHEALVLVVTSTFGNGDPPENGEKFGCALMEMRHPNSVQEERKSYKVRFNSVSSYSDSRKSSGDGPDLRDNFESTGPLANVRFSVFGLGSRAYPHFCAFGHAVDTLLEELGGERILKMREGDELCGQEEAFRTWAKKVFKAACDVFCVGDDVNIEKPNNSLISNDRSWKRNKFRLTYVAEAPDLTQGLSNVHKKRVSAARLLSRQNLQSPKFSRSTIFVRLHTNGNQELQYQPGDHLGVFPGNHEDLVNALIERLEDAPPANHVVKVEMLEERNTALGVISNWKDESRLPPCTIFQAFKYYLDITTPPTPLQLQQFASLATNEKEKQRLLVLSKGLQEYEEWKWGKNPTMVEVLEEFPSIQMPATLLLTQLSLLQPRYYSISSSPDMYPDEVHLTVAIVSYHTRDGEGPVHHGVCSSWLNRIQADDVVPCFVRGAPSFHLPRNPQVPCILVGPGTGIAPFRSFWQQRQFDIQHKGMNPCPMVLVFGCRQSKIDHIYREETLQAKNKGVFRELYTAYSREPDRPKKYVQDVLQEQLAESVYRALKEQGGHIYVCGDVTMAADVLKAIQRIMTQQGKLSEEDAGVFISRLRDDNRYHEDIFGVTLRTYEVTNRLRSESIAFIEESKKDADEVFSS

`C#CCC/N=C(/N)NO` gave an NO formation [1] of less than 0.5%, an NO formation [2] of 28% and an NO formation [3] of 37%.

Compound `C/C=C/CN=C(N)N` has an NO formation [1] of less than 0.5%, an NO formation [2] of less than 0.5% and an NO formation [3] of less than 0.5%.

In the case of `CCCCN=C(N)N`, the NO formation [1] is reported as less than 0.5%, the NO formation [2] is reported as 6% and the NO formation [3] is reported as less than 0.5%.

Work on `N=C(N)NCCC[C@H](N)C(=O)O` yielded an NO formation [1] of 38%, an NO formation [2] of 50% and an NO formation [3] of 72%.

Work on `N/C(=N\O)N1CCCC1` yielded an NO formation [1] of less than 0.5%, an NO formation [2] of less than 0.5% and an NO formation [3] of less than 0.5%.

With `N=C(N)NCC1CC1` the NO formation [1] was less than 0.5%, the NO formation [2] was less than 0.5% and the NO formation [3] was less than 0.5%.

`CCCCN(C)C(=N)NO` gave an NO formation [1] of less than 0.5%, an NO formation [2] of less than 0.5% and an NO formation [3] of less than 0.5%.

In the case of `CCCCN/C(N)=N/O`, the NO formation [1] is reported as 20%, the NO formation [2] is reported as 42% and the NO formation [3] is reported as 64%.

`N/C(=N/CC1CC1)NO` was tested, and the NO formation [1] was less than 0.5%, the NO formation [2] was less than 0.5% and the NO formation [3] was less than 0.5%.

For `CC(C)NC(=N)NO`, the NO formation [1] was 38%, the NO formation [2] was 15% and the NO formation [3] was 70%.

With `CC1CC1CN=C(N)N` (stereo not drawn) the NO formation [1] was less than 0.5%, the NO formation [2] was less than 0.5% and the NO formation [3] was less than 0.5%.

`CCCC/N=C(/N)NOCc1ccccc1` showed an NO formation [1] of less than 0.5%, an NO formation [2] of less than 0.5% and an NO formation [3] of less than 0.5%.

For `C/C=C/C/N=C(/N)NO`, the NO formation [1] was less than 0.5%, the NO formation [2] was less than 0.5% and the NO formation [3] was 5%.

`N/C(=N\O)N1CCOCC1` was tested, and the NO formation [1] was less than 0.5%, the NO formation [2] was less than 0.5% and the NO formation [3] was less than 0.5%.

`N/C(=N/C1CC1)NO` showed an NO formation [1] of 26%, an NO formation [2] of less than 0.5% and an NO formation [3] of 70%.

`CCCC/N=C(/N)NOC` gave an NO formation [1] of less than 0.5%, an NO formation [2] of less than 0.5% and an NO formation [3] of less than 0.5%.
